Source: paper PMC10316739 (Drug Delivery, 2023)

Key:
[1] = stated in introduction; ref Bethesda, [2012]; cited from earlier work
[2] = tested on: luteinizing hormone (LH); test: Pharmacodynamics: plasma LH; assay type: in vivo, female Sprague–Dawley rats; details: rats, triptorelin 9 μg/kg s.c., ELISA, n = 8
Procedure, shortened: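 Six-week-old female rats (200 g ± 20 g) with similar cycles were split randomly into two groups of eight. One group received subcutaneous drug solution (9 μg/kg). The other received the microneedle patch (9 μg/kg) on shaved back skin, finger-pressed 3 min before the base was removed. Orbital-plexus blood was taken into heparinised tubes at 0.5–48 h and plasma stored at −80 °C. LH was measured by ELISA kit.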

[3] = Pharmacokinetics of triptorelin in rats; assay type: in vivo, female Sprague–Dawley rats
Procedure, shortened: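 Female rats aged 6 weeks were randomised into two groups (n = 8). One group received a 9 μg/kg subcutaneous solution and the other a 9 μg/kg microneedle patch on shaved back skin, pressed 3 min. Heparinised orbital-plexus blood was sampled at 0.5, 1, 2, 4, 8, 24 and 48 h. Plasma was centrifuged, stored at −80 °C and assayed by LC–MS/MS. PK parameters were computed from concentration–time profiles.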

[4] = female, Sprague-Dawley, rat, plasma, sc, 9 ug/kg

- AUC(0-t) [3, 4]: 8.65 ± 0.41 ng·h/mL
- Cmax [3, 4]: 10.5 ± 0.6 ng/mL
- Tmax [3, 4]: 0.5 h
- half-life [3, 4]: 2.11 ± 0.05 h
- triptorelin concentration in plasma at 24 h ([3]; rats, 9 μg/kg s.c., 24 h, LC–MS/MS): could not be detected
SMILES: CC(C)C[C@H](NC(=O)[C@@H](Cc1c[nH]c2ccccc12)NC(=O)[C@H](Cc1ccc(O)cc1)NC(=O)[C@H](CO)NC(=O)[C@H](Cc1c[nH]c2ccccc12)NC(=O)[C@H](Cc1c[nH]cn1)NC(=O)[C@@H]1CCC(=O)N1)C(=O)N[C@@H](CCCNC(=N)N)C(=O)N1CCC[C@H]1C(=O)NCC(N)=O [triptorelin, Triptorelin acetate]
- enhanced activity compared with GnRH [1]: 100 fold
- plasma LH levels at 48 h [2]: returned to a normal physiological state
